Assay results published in the M2OR odorant receptor database.

Tests used:
Conditions in all cases: stereoisomer not certain
OR10G2 (Homo sapiens) = biological target: T1, OR10G2 (Homo sapiens) (UniProt Q8NGC3)
T1 sequence (whole entry): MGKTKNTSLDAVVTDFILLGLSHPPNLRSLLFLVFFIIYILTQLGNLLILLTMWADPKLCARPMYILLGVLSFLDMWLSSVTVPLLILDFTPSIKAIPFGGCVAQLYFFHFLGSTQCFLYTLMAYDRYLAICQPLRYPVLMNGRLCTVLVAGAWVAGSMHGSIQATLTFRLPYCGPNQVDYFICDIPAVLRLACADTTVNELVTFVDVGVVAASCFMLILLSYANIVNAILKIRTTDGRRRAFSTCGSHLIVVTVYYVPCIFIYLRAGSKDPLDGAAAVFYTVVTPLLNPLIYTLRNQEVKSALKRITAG
Outline: (§1)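 Each receptor–molecule pair is labelled responsive or non-responsive (inactive) according to whether the original authors judged the measured signal statistically different from baseline. The data were taken from the main text and supplementary material of published papers and checked for typos and inconsistencies. Assay methods differed by source, with transient luciferase assays in mammalian cell lines being common.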

OR10G3 (Homo sapiens) = biological target: T2, OR10G3 (Homo sapiens) (UniProt Q8NGC4)
T2 sequence (whole entry): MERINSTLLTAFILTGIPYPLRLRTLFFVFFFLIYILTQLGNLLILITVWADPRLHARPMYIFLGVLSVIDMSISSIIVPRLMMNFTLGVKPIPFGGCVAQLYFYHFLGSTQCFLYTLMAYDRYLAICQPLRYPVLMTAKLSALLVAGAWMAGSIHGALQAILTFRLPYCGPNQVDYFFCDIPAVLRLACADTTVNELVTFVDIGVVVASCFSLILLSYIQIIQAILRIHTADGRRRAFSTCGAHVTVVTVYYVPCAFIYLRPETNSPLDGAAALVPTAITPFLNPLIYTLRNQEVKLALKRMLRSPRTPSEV
Outline: as §1

OR10G4 (Homo sapiens) = biological target: T3, OR10G4 (Homo sapiens) (UniProt Q8NGN3)
T3 sequence (whole entry): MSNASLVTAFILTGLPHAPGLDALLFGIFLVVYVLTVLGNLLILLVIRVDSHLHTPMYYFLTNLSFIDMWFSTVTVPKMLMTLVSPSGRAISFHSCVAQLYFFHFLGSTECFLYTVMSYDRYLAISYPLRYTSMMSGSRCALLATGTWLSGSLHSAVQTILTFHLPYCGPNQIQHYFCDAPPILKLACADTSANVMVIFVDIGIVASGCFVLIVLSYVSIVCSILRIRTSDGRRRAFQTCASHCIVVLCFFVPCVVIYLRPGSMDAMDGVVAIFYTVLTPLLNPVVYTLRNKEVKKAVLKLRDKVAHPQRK
Outline: as §1

OR10G6 (Homo sapiens) = biological target: T4, OR10G6 (Homo sapiens) (UniProt Q8NH81)
T4 sequence (whole entry): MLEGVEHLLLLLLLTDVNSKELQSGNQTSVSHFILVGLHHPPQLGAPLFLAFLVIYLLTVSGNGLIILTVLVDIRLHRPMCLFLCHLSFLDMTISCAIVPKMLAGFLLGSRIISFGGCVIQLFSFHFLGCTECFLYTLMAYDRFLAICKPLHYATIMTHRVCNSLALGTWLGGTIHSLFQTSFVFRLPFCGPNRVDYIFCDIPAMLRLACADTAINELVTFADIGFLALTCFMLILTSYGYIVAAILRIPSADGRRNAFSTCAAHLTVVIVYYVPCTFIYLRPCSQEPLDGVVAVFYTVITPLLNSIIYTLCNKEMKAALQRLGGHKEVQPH
Outline: as §1

OR10G7 (Homo sapiens) = biological target: T5, OR10G7 (Homo sapiens) (UniProt Q8NGN6)
T5 sequence (whole entry): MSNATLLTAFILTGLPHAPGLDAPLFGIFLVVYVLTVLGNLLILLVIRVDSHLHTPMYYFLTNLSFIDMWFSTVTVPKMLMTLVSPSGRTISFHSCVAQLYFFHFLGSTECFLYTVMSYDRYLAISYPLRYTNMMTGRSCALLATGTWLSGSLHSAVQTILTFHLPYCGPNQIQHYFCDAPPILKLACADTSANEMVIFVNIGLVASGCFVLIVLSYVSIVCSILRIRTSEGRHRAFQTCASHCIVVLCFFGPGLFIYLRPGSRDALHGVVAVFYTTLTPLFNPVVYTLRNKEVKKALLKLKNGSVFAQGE
Outline: as §1

OR10G8 (Homo sapiens) = biological target: T6, OR10G8 (Homo sapiens) (UniProt Q8NGN5)
T6 sequence (whole entry): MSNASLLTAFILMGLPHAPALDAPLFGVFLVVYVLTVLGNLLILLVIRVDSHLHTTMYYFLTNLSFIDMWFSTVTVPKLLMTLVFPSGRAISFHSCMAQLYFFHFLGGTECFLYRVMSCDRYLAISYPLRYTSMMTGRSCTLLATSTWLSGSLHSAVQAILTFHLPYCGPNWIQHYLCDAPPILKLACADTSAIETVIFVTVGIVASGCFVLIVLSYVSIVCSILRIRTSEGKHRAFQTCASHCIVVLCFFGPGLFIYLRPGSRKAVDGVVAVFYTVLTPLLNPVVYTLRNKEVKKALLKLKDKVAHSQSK
Outline: as §1

OR10G9 (Homo sapiens) = biological target: T7, OR10G9 (Homo sapiens) (UniProt Q8NGN4)
T7 sequence (whole entry): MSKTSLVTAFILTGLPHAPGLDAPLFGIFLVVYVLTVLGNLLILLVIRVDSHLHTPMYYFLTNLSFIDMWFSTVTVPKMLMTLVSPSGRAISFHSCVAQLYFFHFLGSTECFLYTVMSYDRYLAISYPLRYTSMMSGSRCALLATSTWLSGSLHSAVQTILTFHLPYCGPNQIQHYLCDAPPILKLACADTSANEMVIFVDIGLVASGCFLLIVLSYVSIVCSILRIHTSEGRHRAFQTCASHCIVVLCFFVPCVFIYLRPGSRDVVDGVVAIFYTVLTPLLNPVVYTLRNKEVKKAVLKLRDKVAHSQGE
Outline: as §1

OR10H1 (Homo sapiens) = biological target: T8, OR10H1 (Homo sapiens) (UniProt Q9Y4A9)
T8 sequence (whole entry): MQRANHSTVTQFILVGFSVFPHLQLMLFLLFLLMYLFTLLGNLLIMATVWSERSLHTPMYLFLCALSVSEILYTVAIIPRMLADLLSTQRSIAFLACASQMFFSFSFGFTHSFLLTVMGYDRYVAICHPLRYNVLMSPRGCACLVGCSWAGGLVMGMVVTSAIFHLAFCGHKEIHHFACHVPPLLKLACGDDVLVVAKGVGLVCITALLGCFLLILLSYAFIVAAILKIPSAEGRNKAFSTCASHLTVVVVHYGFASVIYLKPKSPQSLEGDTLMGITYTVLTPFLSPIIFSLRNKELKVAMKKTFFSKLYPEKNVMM
Outline: as §1

OR10H2 (Homo sapiens) = biological target: T9, OR10H2 (Homo sapiens) (UniProt O60403)
T9 sequence (whole entry): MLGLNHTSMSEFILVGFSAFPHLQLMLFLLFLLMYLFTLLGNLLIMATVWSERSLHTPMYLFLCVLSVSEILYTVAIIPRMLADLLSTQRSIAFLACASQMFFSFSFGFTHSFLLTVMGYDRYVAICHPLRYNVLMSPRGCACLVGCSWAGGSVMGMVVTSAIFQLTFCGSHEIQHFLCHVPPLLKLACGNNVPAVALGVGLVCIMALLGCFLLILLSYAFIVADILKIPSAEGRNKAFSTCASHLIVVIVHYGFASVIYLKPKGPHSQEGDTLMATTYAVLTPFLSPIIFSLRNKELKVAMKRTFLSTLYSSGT
Outline: as §1

Measured: odorant receptor agonist call;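 note: active if original authors judged signal statistically different from baseline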

CCCCC(S)C(C)CO (centres undefined)
inactive: OR10G2 (Homo sapiens) | OR10G3 (Homo sapiens) | OR10G4 (Homo sapiens) | OR10G6 (Homo sapiens) | OR10G7 (Homo sapiens) | OR10G8 (Homo sapiens) | OR10G9 (Homo sapiens) | OR10H1 (Homo sapiens) | OR10H2 (Homo sapiens)
